# Screens: PubChem, several laboratories
# M1 ag – M1 muscarinic receptor agonism; B-score at 10 µM; CHO-M1 cells, Fluo-4 calcium fluorescence, agonist mode; active compounds read high; 64,000 compounds, 3% hits;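 active means fluorescence rise, raw or as B-score row- and column-corrected plate score, outside the 99.7% band of its plate's samples, either direction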
# D1 mod – allosteric modulators of human D1 dopamine receptor; 58,000 compounds, 5.9% hits; HEK293 D1, CRE-luciferase, dopamine EC30 potentiation; actives deviate in either direction; P21728; B-score at 10 µM; AID 641;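 active means luminescence count or its row- and column-corrected plate score outside the 99.7% band of the plate's sample wells, on either side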
# Target sequence (P21728 whole entry, looked up): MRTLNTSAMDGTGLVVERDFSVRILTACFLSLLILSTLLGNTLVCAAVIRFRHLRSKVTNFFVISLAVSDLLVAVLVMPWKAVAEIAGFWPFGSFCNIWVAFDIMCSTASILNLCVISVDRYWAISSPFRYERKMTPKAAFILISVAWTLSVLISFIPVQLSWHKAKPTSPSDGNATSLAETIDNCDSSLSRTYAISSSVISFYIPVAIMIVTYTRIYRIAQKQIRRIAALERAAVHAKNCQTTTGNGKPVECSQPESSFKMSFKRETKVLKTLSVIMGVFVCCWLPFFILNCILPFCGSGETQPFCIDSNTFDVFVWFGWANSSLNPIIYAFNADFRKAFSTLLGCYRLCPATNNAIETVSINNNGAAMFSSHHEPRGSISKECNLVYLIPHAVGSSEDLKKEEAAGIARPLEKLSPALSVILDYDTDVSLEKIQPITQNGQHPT
# RORa activator – RORA (human) activation | P35398 | activation, % at 10 µM | CHO-K1 Gal4-RORA LBD luciferase reporter, luminescence; percent increase over mock-subtracted basal signal | 65,000 compounds, 1.5% hits;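 active means activation above the mean of all tested compounds plus 3 SD, cut at about 49% in these data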;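 further: 0% = DMSO-treated RORA cells and 100% = added signal equal to DMSO minus mock-transfected cells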
# Htt clearance – compounds clearing mutant huntingtin protein; HeLa Exon1htt(103Q)mCFP, aggregate imaging; zero = plate's median compound well; inhibition, % at 1.5 µM; 47,000 compounds, 0.42% hits;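 active means inhibition of aggregate fluorescence above about 70%, also judged a hit by eye on the cell image, limit read from the data, passing the limit was not always enough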;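 further: cells exposed to compound for three days before fixation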
# M1 antag – antagonists of rat M1 muscarinic receptor | CHO-M1 cells, Fluo-4 calcium, ACh EC80 antagonist mode; active compounds read low | 64,000 compounds, 3.4% hits | B-score at 10 µM | AID 628 | P08482;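 active means calcium fluorescence response, raw or row-and-column corrected B-score, differing from the plate sample mean either way at a set confidence level, mostly lower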
# SF1 activator – SF-1 (human) activation | Q13285 | CHO-K1 Gal4-SF-1 LBD luciferase reporter; % increase over DMSO SF-1-specific signal | activation, % at 10 µM | 65,000 compounds, 1.9% hits | AID 522;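 active means activation above the mean activation of all tested compounds plus 3 SD, cut at about 50% in these data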
#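 Material: Transient Gal4-SF-1 LBD reporter, CHO-K1 | Input: 4,000 cells/well | Dosing: One dose, 10 µM compound, 1% DMSO | Incubation: 20 h compound treatment, 37 °C | Detection: SteadyLite luciferase luminescence | Evaluation: Percent activation relative to DMSO median and mock-transfected background | Benchmarks: DMSO-treated SF-1-transfected cells as negative, DMSO-treated mock-transfected cells lacking SF-1 as background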
# D1 PAM confirm – D1 receptor (human) allosteric modulation, confirmed | AID 642 | HEK293 D1 CRE-luciferase, dopamine EC30 potentiation; active compounds read high | shares compounds with D1 mod | 2,200 compounds, 88% hits | luminescence at 10 µM;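 active means luminescence in either of two replicates above the same-plate mean plus 3 SD of the low-dose dopamine control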
# D1 ag no DA – D1 (human) signaling in absence of dopamine; shares compounds with D1 mod; HEK293 D1 CRE-luciferase, luminescence, no dopamine; active compounds read high; luminescence at 10 µM; 1,900 compounds, 0.8% hits; AID 646; in the data active means luminescence above about 3900
# Isoprot counter – isoproterenol response counter-screen activity for D1 modulators; shares compounds with D1 mod; HEK293 D1 CRE-luciferase, isoproterenol EC30 counter-screen; calls only at 10 µM; 2,200 compounds, 63% hits; AID 647;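 active means luminescence in either replicate above plate mean of wells with a partly effective reference agonist dose plus 3 SD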;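 further: isoproterenol raises cAMP through native beta-adrenoceptor Gs so signal bypasses D1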
# Active calls of the source: *; i = inactive; x = not tested or not shown; + = active, no number. Only some compounds are listed: those with a hit (about 11% of all), similar ones and a draw of the others.
SMILES,M1 ag,D1 mod,RORa activator,Htt clearance,M1 antag,SF1 activator,D1 PAM confirm,D1 ag no DA,Isoprot counter
Cc1cc(NCCCn2ccnc2)n2c(nc3ccccc32)c1C#N,-0.61,3.9*,-7,-27,0.085,-4,7832*,1564,i
Cc1cc(OCC(=O)c2ccc(F)cc2)ccc1N1C(=O)CCC1=O,0.87,0.0071,-2,x,0.24,-1,x,x,x
Cc1c(C#N)c2ccccc2n1CC(=O)NCC1CCCO1 (configuration not stated),-2,3.8*,-11,7,-0.14,13,5268,1692,i
CC(C)Cc1nc(N2CCN(C(=O)c3ccco3)CC2)c(C#N)c2c1CCC2,0.25,7.5*,12,x,0.11,1,12548*,1660,+
COc1ccccc1CNc1nc2nc(C)cc(=O)n2[nH]1,x,-0.14,-8,-109,x,-9,x,x,x
Cc1nc(CSc2nnc3scc(-c4ccccc4)n23)cs1,-0.21,10*,-2,7,0.049,-3,21372*,1512,+
CCn1c(=O)cc(SCC(=O)Nc2ccc3c(c2)OCO3)c2ccccc21,-0.24,5.2*,2,x,-0.13,7,9432*,1616,i
N#CC1=C(N)Oc2n[nH]c(-c3cccs3)c2C1c1ccsc1 (configuration not stated),0.43,4.4*,-2,-11,0.15,-8,6176*,1692,i
CC1CCN(CCNC(=O)c2ccc(NC(=O)C3CCCO3)cc2)CC1 (configuration not stated),-0.41,0.13,-1,x,0.033,-8,x,x,x
N#Cc1c(N)nc(SCc2ccncc2)c(C#N)c1-c1cccs1,-1.2,6.5*,12,x,-0.059,-1,8108*,1716,+
Cc1cnc(N)c2c(=O)oc3ccccc3c12,0.0059,9.8*,-2,x,0.73,4,17776*,x,+
Cn1c(=O)c2c(nc(Br)n2Cc2c(F)cccc2Cl)n(C)c1=O,0.13,-0.87,-20,x,1.2,-2,x,x,x
CCCSc1nnc2n(-c3ccccc3OC)c(=O)c3c4c(sc3n12)CCC4,1,x,-20,x,-1.1,-10,x,x,x
CC1CCCCN1CCNC(=O)c1cnn2ccccc12 (configuration not stated),-0.0081,-0.88,4,x,-0.18,1,x,x,x
Cc1nc2c(C(=O)NCc3ccc(F)cc3)c[nH]n2c(=O)c1Cl,0.57,0.28,1,16,1.4,-1,x,x,x
O=C(c1ccccc1Oc1ccccc1)N1CCN(c2ccccc2)CC1,0.55,-1.7,-1,-31,0.3,-8,x,x,x
Cc1cc(C)nc(SCC(=O)Nc2ncc3c(n2)CC(C)(C)CC3=O)n1,-0.14,5.3*,-19,-22,-0.0092,0,7004*,1576,i
COC(=O)Nc1sc2c(c1C(=O)NC1CC1)CCCCCC2,x,x,x,10,x,x,x,x,x
N/C(=N/O)c1nc(N2CCCC2)nc(N(c2ccccc2)c2ccccc2)n1,-0.4,7.2*,4,x,-0.29,-12,13376*,1828,+
O=C(CCC1CCCC1)Nc1ccc(Br)cn1,-0.16,-0.13,37,x,-0.0012,42,x,x,x
COc1ccc(C(=O)N2CCN(c3ccccn3)CC2)cc1,x,x,x,26,x,x,x,x,x
COc1cc(C2c3sc(=O)[nH]c3SC3C4CCC(C4)C23)ccc1O (configuration not stated),-1.1,8.5*,0,x,0.072,4,18840*,1528,+
COC(=O)c1ccccc1NC=C1C(=O)OC2(CCCCC2)OC1=O,-0.081,x,-26,x,-0.99,-9,x,x,x
CCOc1ccc(OCc2ccc(C(=O)Nc3cccnc3)o2)cc1,x,x,x,-63,x,x,x,x,x
CCn1nc(NC(=O)c2ccncc2)c2cc3ccccc3nc21,0.64,11*,1,x,0.00074,-10,15352*,1464,+
SMILES,M1 ag,D1 mod,RORa activator,Htt clearance,M1 antag,SF1 activator,D1 PAM confirm,D1 ag no DA,Isoprot counter
C=CCNC(=O)C(=O)c1cccn1-c1ccsc1C(=O)OC,x,x,x,-145,x,x,x,x,x
COC(=O)CSc1nnc(-c2cccs2)n1-c1ccc(Cl)cc1,0.64,2.8*,2,-4,0.0092,7,9056*,x,+
COc1ccc(C2C3=C(CC(C)(C)CC3=O)Oc3ncn4nc(-c5cccnc5)nc4c32)cc1 (configuration not stated),-0.013,0.52,-21,x,0.85,-10,x,x,x
COc1ccc(NC(=O)C2CCCO2)cc1 (configuration not stated),x,x,x,-37,x,x,x,x,x
CC(C)CC1(C)NC(=O)NC1=O (configuration not stated),0.16,3*,-13,11,0.0077,-20,6352,1712,i
O=C(c1cccc2ccccc12)N1CCN(CC2CC=CCC2)CC1 (configuration not stated),-0.1,4.6*,8,5,0.98,3,5828,1612,i
CCNC(=O)c1ccc(-n2nc(C(F)(F)F)c3c2CCCC3)cc1,x,x,x,56,x,x,x,x,x
CCCC(c1nnnn1C1CCCC1)N1CCN(C(=O)c2ccco2)CC1 (configuration not stated),-0.16,3.4*,-13,x,-0.052,-11,5248,1512,i
CCN(CC)c1ncnc2scc(C3COc4ccccc4O3)c12 (configuration not stated),x,x,x,12,x,x,x,x,x
Cc1ccc(C)c(N2CCN(S(=O)(=O)c3ccc4c(c3)CCC(=O)N4)CC2)c1,2,0.16,-2,-96,1.3,-7,x,x,x
CC1(C)Cc2c(sc3c2c(=N)n(Cc2ccco2)c(=O)n3Cc2ccc(F)cc2)CO1,0.78,23*,-10,x,0.59,-13,17584*,1640,+
Cc1cccc(-n2ncc3c(N4CCN(c5nc(C)cc(C)n5)CC4)ncnc32)c1,0.21,-0.027,-21,x,0.23,4,x,x,x
COc1ccccc1N1CCN(C(=O)CSc2ccc3c(C)cc(C)nc3n2)CC1,-0.93,-0.36,20,2,0.76,-4,x,x,x
Cc1ccc(C(=O)OCC(=O)Nc2ccccc2)cc1NC(=O)c1ccco1,-0.32,4.4*,12,-2,0.1,22,6808,1724,i
